# Experimental data as given in ChEMBL document CHEMBL4229397, “N-(7-Cyano-6-(4-fluoro-3-(2-(3-(trifluoromethyl)phenyl)acetamido)phenoxy)benzo[d]thiazol-2-yl)cyclopropanecarboxamide (TAK632) Promotes Inhibition of BRAF through the Induction of Inhibited Dimers” (J Med Chem, 2018).
# Activity calls are given as the source filed them. The calls are words filed in the database; no cut-off is given here.
# How the values were obtained:
# [1] = target: T1, Serine/threonine-protein kinase B-raf (Homo sapiens, UniProt P15056); experiment: Inhibition of N-terminal 6x-His-tagged BRAF kinase domain (unknown origin) expressed in baculovirus infected Sf9 insect cells co-expressing mouse p50cdc37 using C-terminal His-tagged/N-terminal GST-tagged full length human MEK1 as substrate after 1 hr by ELISA
# T1 sequence (P15056 whole entry, the tested form may be a part): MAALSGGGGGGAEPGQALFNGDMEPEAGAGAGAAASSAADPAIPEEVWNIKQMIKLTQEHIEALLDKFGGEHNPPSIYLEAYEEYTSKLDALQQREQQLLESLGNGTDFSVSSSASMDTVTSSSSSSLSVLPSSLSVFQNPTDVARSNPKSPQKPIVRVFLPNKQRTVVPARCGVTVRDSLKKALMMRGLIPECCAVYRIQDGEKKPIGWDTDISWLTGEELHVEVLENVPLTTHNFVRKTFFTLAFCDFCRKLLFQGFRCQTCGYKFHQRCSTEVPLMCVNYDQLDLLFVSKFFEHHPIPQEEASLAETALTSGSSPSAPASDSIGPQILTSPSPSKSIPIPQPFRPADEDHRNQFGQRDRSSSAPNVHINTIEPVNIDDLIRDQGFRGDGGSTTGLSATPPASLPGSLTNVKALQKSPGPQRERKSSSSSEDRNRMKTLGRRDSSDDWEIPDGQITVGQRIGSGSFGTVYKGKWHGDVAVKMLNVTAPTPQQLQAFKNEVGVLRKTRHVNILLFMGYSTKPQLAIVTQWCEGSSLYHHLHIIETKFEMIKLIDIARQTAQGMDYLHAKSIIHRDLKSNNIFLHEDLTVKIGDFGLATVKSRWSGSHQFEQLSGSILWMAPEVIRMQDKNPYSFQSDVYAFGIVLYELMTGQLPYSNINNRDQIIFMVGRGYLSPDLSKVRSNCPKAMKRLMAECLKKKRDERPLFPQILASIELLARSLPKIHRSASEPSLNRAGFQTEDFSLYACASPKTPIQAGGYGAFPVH
# Summary of the method: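 His-tagged BRAF kinase domain (residues 442–724, WT or V600E) was preincubated with inhibitor 1 h at room temperature in 50 mM HEPES pH 7.0, 50 mM NaCl. It was then added to GST-MEK1 bound on glutathione plates, with 100 μM ATP final in 50 mM HEPES pH 7.0, 200 mM NaCl, 20 mM MgCl2, for 30 min at 37 °C. Phospho-MEK (S217/S221) was read by chemiluminescent ELISA. Curves run in duplicate/triplicate, min–max normalized, IC50 from log(inhibitor)–response fit.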
# [2] = target: Serine/threonine-protein kinase B-raf (Homo sapiens, UniProt P15056, V600E); experiment: Inhibition of N-terminal 6x-His-tagged BRAF V600E mutant (unknown origin) expressed in baculovirus infected Sf9 insect cells co-expressing mouse p50cdc37 using C-terminal His-tagged/N-terminal GST-tagged full length human MEK1 as substrate after 1 hr by ELISA
# Sequence of Serine/threonine-protein kinase B-raf (Homo sapiens, UniProt P15056, V600E) (P15056 2-766 V600E limits assumed): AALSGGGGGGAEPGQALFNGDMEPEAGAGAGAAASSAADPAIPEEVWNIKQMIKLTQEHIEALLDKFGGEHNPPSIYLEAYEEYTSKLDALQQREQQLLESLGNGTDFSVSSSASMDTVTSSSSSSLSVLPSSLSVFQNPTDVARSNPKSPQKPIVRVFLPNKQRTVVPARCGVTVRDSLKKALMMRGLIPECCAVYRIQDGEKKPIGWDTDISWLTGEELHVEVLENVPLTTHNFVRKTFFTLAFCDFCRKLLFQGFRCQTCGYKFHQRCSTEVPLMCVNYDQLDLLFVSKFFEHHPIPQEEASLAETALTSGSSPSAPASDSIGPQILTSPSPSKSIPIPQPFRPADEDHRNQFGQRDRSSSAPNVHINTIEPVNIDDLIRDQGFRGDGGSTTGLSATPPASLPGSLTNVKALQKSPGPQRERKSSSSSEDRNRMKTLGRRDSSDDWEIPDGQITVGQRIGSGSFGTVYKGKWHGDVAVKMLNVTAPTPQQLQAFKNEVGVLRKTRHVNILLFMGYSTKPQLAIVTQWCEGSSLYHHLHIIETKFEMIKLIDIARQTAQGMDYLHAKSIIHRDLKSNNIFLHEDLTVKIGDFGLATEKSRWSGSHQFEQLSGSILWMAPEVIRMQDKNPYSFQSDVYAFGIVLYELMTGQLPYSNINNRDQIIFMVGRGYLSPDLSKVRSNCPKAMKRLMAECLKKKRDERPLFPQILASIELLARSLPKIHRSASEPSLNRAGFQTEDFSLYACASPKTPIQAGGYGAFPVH
# Summary of the method: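 ELISA: GST-MEK1 bound to glutathione-coated plate 1 h, room temperature. Insect-cell His-BRAF V600E (1:1000 dilution) preincubated with inhibitor 1 h, room temperature, then reacted with 100 μM ATP in 50 mM HEPES pH 7.0, 200 mM NaCl, 20 mM MgCl2, 30 min, 37 °C. Anti-pMEK S217/S221, HRP secondary, chemiluminescence. Duplicate or triplicate, min–max normalized, log(inhibitor)-response IC50.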
# [3] = target: T1, Serine/threonine-protein kinase B-raf; experiment: Induction of N-terminal 6x-His-tagged BRAF (unknown origin) dimer formation expressed in baculovirus infected Sf9 insect cells co-expressing mouse p50cdc37 assessed as melting temperature at 125 uM by differential scanning calorimetric method
# [4] = target: T1, Serine/threonine-protein kinase B-raf; experiment: Induction of N-terminal 6x-His-tagged BRAF (unknown origin) dimer formation expressed in baculovirus infected Sf9 insect cells co-expressing mouse p50cdc37 at 200 uM measured after trypsin digestion for 30 mins by coomassie blue staining-based SDS-PAGE method
# [5] = test system: Serine/threonine-protein kinase B-raf (Homo sapiens), P15056 [V600E]; experiment: Induction of N-terminal 6x-His-tagged BRAF V600E mutant (unknown origin) dimer formation expressed in baculovirus infected Sf9 insect cells co-expressing mouse p50cdc37 at 20 uM by sedimentation velocity method
# Sequence of Serine/threonine-protein kinase B-raf (Homo sapiens), P15056 [V600E] (P15056 whole entry V600E): as the sequence (P15056 whole entry, the tested form may be a part) above, with V600E counted along it
# [6] = target: T1, Serine/threonine-protein kinase B-raf; experiment: Induction of N-terminal 6x-His-tagged BRAF (unknown origin) dimer formation expressed in baculovirus infected Sf9 insect cells co-expressing mouse p50cdc37 assessed as melting temperature at 75 uM by differential scanning calorimetric method (reference value: 37.84 degC)
# [7] = target: T1, Serine/threonine-protein kinase B-raf; experiment: Induction of N-terminal 6x-His-tagged BRAF (unknown origin) dimer formation expressed in baculovirus infected Sf9 insect cells co-expressing mouse p50cdc37 at 15 uM by sedimentation velocity method
# [8] = target: T1, Serine/threonine-protein kinase B-raf; experiment: Induction of N-terminal 6x-His-tagged BRAF (unknown origin) dimer formation expressed in baculovirus infected Sf9 insect cells co-expressing mouse p50cdc37 assessed as melting temperature at 250 uM by differential scanning calorimetric method (reference value: 37.84 degC)
# [9] = test system: Serine/threonine-protein kinase B-raf (Homo sapiens), P15056 [V600E]; experiment: Induction of N-terminal 6x-His-tagged BRAF V600E mutant (unknown origin) dimer formation expressed in baculovirus infected Sf9 insect cells co-expressing mouse p50cdc37 at 10 uM by sedimentation velocity method
SMILES,IC50 [1] [nM],IC50 [2] [nM],Tm [3] [°C],Activity [4],Activity [5],Tm [6] [°C],Activity [7],Tm [8] [°C],Activity [9]
N#Cc1c(Oc2ccc(F)c(NC(=O)Cc3cccc(C(F)(F)F)c3)c2)ccc2nc(NC(=O)COCC(=O)Nc3nc4ccc(Oc5ccc(F)c(NC(=O)Cc6cccc(C(F)(F)F)c6)c5)c(C#N)c4s3)sc12,537,421,–,–,–,–,–,–,–
N#Cc1c(Oc2ccc(F)c(NC(=O)Cc3cccc(C(F)(F)F)c3)c2)ccc2nc(NC(=O)COCCOCCOCC(=O)Nc3nccs3)sc12,20.3,–,63.3,Active,–,–,–,–,–
N#Cc1c(Oc2ccc(F)c(NC(=O)Cc3cccc(C(F)(F)F)c3)c2)ccc2nc(NC(=O)COCCOCCOCCOCCOCCOCCOCC(=O)Nc3nc4ccc(Oc5ccc(F)c(NC(=O)Cc6cccc(C(F)(F)F)c6)c5)c(C#N)c4s3)sc12,732,352,–,–,–,–,–,–,–
N#Cc1c(Oc2ccc(F)c(NC(=O)Cc3cccc(C(F)(F)F)c3)c2)ccc2nc(NC(=O)COCCOCCOCCOCCOCC(=O)Nc3nc4ccc(Oc5ccc(F)c(NC(=O)Cc6cccc(C(F)(F)F)c6)c5)c(C#N)c4s3)sc12,85.5 to 90.2,73.8,–,–,inactive,–,–,–,–
N#Cc1c(Oc2ccc(F)c(NC(=O)Cc3cccc(C(F)(F)F)c3)c2)ccc2nc(NC(=O)COCCOCCOCC(=O)Nc3nc4ccc(Oc5ccc(F)c(NC(=O)Cc6cccc(C(F)(F)F)c6)c5)c(C#N)c4s3)sc12,87.2 to 132,73.9,38.7 to 59.6,inactive,inactive,38.4 to 58.6,inactive,40.1 to 62.6,inactive
N#Cc1c(Oc2ccc(F)c(NC(=O)Cc3cccc(C(F)(F)F)c3)c2)ccc2nc(NC(=O)C3CC3)sc12,3.23 to 7.11,4.46,68.7,Active,–,–,Active,–,Active
CCCS(=O)(=O)Nc1ccc(F)c(C(=O)c2c[nH]c3ncc(-c4ccc(Cl)cc4)cc23)c1F,–,–,–,inactive,–,–,inactive,–,–
N#Cc1c(Oc2ccc(F)c(NC(=O)Cc3cccc(C(F)(F)F)c3)c2)ccc2nc(NC(=O)COCCOCCOCCOCC(=O)Nc3nc4ccc(Oc5ccc(F)c(NC(=O)Cc6cccc(C(F)(F)F)c6)c5)c(C#N)c4s3)sc12,616,168,–,–,–,–,–,–,–
COCCOCC(=O)Nc1nc2ccc(Oc3ccc(F)c(NC(=O)Cc4cccc(C(F)(F)F)c4)c3)c(C#N)c2s1,5.75,–,–,–,–,–,–,–,–
